Source: ChEMBL document CHEMBL4673180, “Synthesis of quinone imine and sulphur-containing compounds with antitumor and trypanocidal activities: redox and biological implications” (RSC Med Chem, 2020)

Assays:
[1] = Selectivity index, ratio of IC50 for mouse L929 cells to IC50 for human Lucena1 cells after 72 hrs by MTT assay
In short: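 Selectivity index is the ratio of IC50 in murine L929 fibroblasts to IC50 in Lucena 1 cells, each measured by 72 h MTT assay (absorbance 550 nm). IC50 values came from nonlinear regression of three independent experiments in triplicate.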

[2] = Selectivity index, ratio of IC50 for mouse L929 cells to IC50 for human K-562 cells after 72 hrs by MTT assay; type: toxicity; details: L929 cells versus K-562 cells, read-out: Ratio IC50
In short: (§1)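 Both cell types were kept in medium with 10% FBS, 2 mM L-glutamine and penicillin/streptomycin at 37 °C, 5% CO2. Seeding was 0.7 × 10^5 cells per well for HCT-116, 0.1 × 10^6 for the other lines. Cells got compound in DMSO (0.1% final) for 72 h, then 0.5 mg/mL MTT for 3 h, with formazan read at 550 nm. IC50 came from nonlinear regression over three independent experiments in triplicate. SI is the L929 IC50 divided by the cancer-line IC50.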

[3] = Selectivity index, ratio of IC50 for mouse L929 cells to IC50 for human HCT116 cells after 72 hrs by MTT assay; type: toxicity; details: L929 cells versus HCT116 cells, read-out: Ratio IC50; in short: as §1
[4] = test system: NCI-H460; test: Cytotoxicity against human NCI-H460 cells assessed as reduction in cell viability after 72 hrs by MTT assay; type: functional, cell-based; details: NCI-H460, 72 h
In short: (§2)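 Cells were grown in medium with 10% FBS, 2 mM L-glutamine, penicillin and streptomycin at 37 °C, 5% CO2. Compounds in DMSO (0.1% final) were applied for 72 h. MTT (0.5 mg/mL) was added for 3 h, formazan dissolved in DMSO, and absorbance read at 550 nm. IC50 by nonlinear regression; three independent experiments in triplicate.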

[5] = Selectivity index, ratio of IC50 for mouse L929 cells to IC50 for human PC3 cells after 72 hrs by MTT assay; type: toxicity; details: L929 cells versus PC3 cells, read-out: Ratio IC50; in short: as §1
[6] = test system: HCT-116; test: Cytotoxicity against human HCT-116 cells assessed as reduction in cell viability after 72 hrs by MTT assay; type: functional, cell-based; details: HCT-116, 72 h
In short: as §2, with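 “CO2. Seeding per well was 0.1 × 10^6 for leukaemia, PC3, L929 and NCI-H460, and 0.7 × 10^5 for HCT-116.” for “CO2.”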

[7] = test system: PC-3; test: Cytotoxicity against human PC-3 cells assessed as reduction in cell viability after 72 hrs by MTT assay; type: functional, cell-based; details: PC-3, 72 h
In short: as §2, with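 “CO2. Seeding per well was 0.1 × 10^6 for leukaemia, PC3, L929 and NCI-H460, and 0.7 × 10^5 for HCT-116.” for “CO2.”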

[8] = Selectivity index, ratio of IC50 for mouse L929 cells to IC50 for human HL-60cells after 72 hrs by MTT assay; type: toxicity; details: L929 cells versus HL-60 cells, read-out: Ratio IC50; in short: as §1
[9] = test system: HL-60; test: Cytotoxicity against human HL-60 cells assessed as reduction in cell viability after 72 hrs by MTT assay; type: functional, cell-based; details: HL-60, 72 h; in short: as §2
[10] = Cytotoxicity against human Lucena1 cells assessed as reduction in cell viability after 72 hrs by MTT assay; type: functional, cell-based; details: Lucena 1, 72 h
In short: as §2, with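 “CO2. Seeding per well was 0.1 × 10^6 for leukaemia, PC3, L929 and NCI-H460, and 0.7 × 10^5 for HCT-116.” for “CO2.”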

[11] = test system: L929; test: Cytotoxicity against mouse L929 cells assessed as reduction in cell viability after 72 hrs by MTT assay; type: cell-based; details: L929, 72 h
In short: as §2, with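 “CO2. Seeding per well was 0.1 × 10^6 for leukaemia, PC3, L929 and NCI-H460, and 0.7 × 10^5 for HCT-116.” for “CO2.”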

[12] = test system: K562; test: Cytotoxicity against human K562 cells assessed as reduction in cell viability after 72 hrs by MTT assay; type: functional, cell-based; details: K562, 72 h
In short: as §2, with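 “CO2. Seeding per well was 0.1 × 10^6 for leukaemia, PC3, L929 and NCI-H460, and 0.7 × 10^5 for HCT-116.” for “CO2.”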

[13] = Selectivity index, ratio of IC50 for mouse L929 cells to IC50 for human NCI-H460 cells after 72 hrs by MTT assay; type: toxicity; details: L929 cells versus NCI-H460 cells, read-out: Ratio IC50; in short: as §1

For `C#CCOC1=C/C(=N\c2ccc(I)cc2)c2ccccc2C1=O`, the “Ratio IC50” value [1] was 1.6, the selectivity ratio at 72 h [2] was 1.4 and the selectivity ratio at 72 h [3] was 1.5. The IC50 [4] was greater than 20 µM, the selectivity ratio at 72 h [5] was 1 and the IC50 [6] was 16.5 µM. It also gave an IC50 [7] greater than 20 µM, a selectivity ratio at 72 h [8] of 2 and an IC50 [9] of 11.9 µM. The IC50 [10] was 15.1 µM, the IC50 [11] was greater than 20 µM and the IC50 [12] was 17 µM. For the same molecule, the selectivity ratio at 72 h [13] was 1.
For `C#CCOC1=C/C(=N\c2ccc(C)cc2)c2ccccc2C1=O`, the “Ratio IC50” value [1] was 2.4, the selectivity ratio at 72 h [2] was 1.5 and the selectivity ratio at 72 h [3] was 1.6. The IC50 [4] was 16.9 µM, the selectivity ratio at 72 h [5] was 1.8 and the IC50 [6] was greater than 20 µM. For the same molecule, the IC50 [7] was 18.4 µM, the selectivity ratio at 72 h [8] was 2.8 and the IC50 [9] was 12 µM. The IC50 [10] was 14.1 µM, the IC50 [11] was greater than 20 µM and the IC50 [12] was greater than 20 µM. It also gave a selectivity ratio at 72 h [13] of 2.
In the case of `C#CCOC1=C/C(=N\c2ccc(C(C)=O)cc2)c2ccccc2C1=O`, the “Ratio IC50” value [1] is reported as 1.9, the selectivity ratio at 72 h [2] is reported as 1 and the selectivity ratio at 72 h [3] is reported as 1. It also gave an IC50 [4] greater than 20 µM, a selectivity ratio at 72 h [5] of 24 and an IC50 [6] greater than 20 µM. The IC50 [7] was 12.5 µM, the selectivity ratio at 72 h [8] was 1.1 and the IC50 [9] was greater than 20 µM. It also gave an IC50 [10] of 16.2 µM, an IC50 [11] greater than 20 µM and an IC50 [12] greater than 20 µM. It also gave a selectivity ratio at 72 h [13] of 1.
For `C#CCOC1=C/C(=N\c2ccc(OC)cc2)c2ccccc2C1=O`, the “Ratio IC50” value [1] was 2.8, the selectivity ratio at 72 h [2] was 1 and the selectivity ratio at 72 h [3] was 2.9. The IC50 [4] was 9.45 µM, the selectivity ratio at 72 h [5] was 3.6 and the IC50 [6] was 10.7 µM. For the same molecule, the IC50 [7] was 8.82 µM, the selectivity ratio at 72 h [8] was 4.4 and the IC50 [9] was 7.18 µM. It also gave an IC50 [10] of 11.4 µM, an IC50 [11] greater than 20 µM and an IC50 [12] greater than 20 µM. For the same molecule, the selectivity ratio at 72 h [13] was 3.3.
With `C#CCOC1=C/C(=N\c2ccc(F)cc2)c2ccccc2C1=O` the “Ratio IC50” value [1] was 1.9, the selectivity ratio at 72 h [2] was 2.4 and the selectivity ratio at 72 h [3] was 1.8. For the same molecule, the IC50 [4] was 17 µM, the selectivity ratio at 72 h [5] was 1 and the IC50 [6] was 18.7 µM. It also gave an IC50 [7] greater than 20 µM, a selectivity ratio at 72 h [8] of 3.6 and an IC50 [9] of 9.2 µM. It also gave an IC50 [10] of 17 µM, an IC50 [11] greater than 20 µM and an IC50 [12] of 13.5 µM. The selectivity ratio at 72 h [13] was 1.9.
In the case of `C#CCOC1=C/C(=N\c2ccccc2)c2ccccc2C1=O`, the “Ratio IC50” value [1] is reported as 1.5, the selectivity ratio at 72 h [2] is reported as 1 and the selectivity ratio at 72 h [3] is reported as 1.2. For the same molecule, the IC50 [4] was greater than 20 µM, the selectivity ratio at 72 h [5] was 2.5 and the IC50 [6] was greater than 20 µM. It also gave an IC50 [7] of 14.1 µM, a selectivity ratio at 72 h [8] of 2 and an IC50 [9] of 17.4 µM. The IC50 [10] was greater than 20 µM, the IC50 [11] was greater than 20 µM and the IC50 [12] was greater than 20 µM. It also gave a selectivity ratio at 72 h [13] of 1.6.
`COc1cccc2c1C(=O)c1c(O)c3c(c(O)c1C2=O)C[C@@](O)(C(=O)CO)C[C@@H]3O[C@H]1C[C@H](N)[C@H](O)[C@H](C)O1` [DOXORUBICIN] showed an IC50 [10] of 0.18 µM and an IC50 [12] of 0.49 µM.
For `C#CCOC1=C/C(=N\c2ccc(Br)cc2)c2ccccc2C1=O`, the “Ratio IC50” value [1] was 2.2, the selectivity ratio at 72 h [2] was 1.2 and the selectivity ratio at 72 h [3] was 1.2. The IC50 [4] was greater than 20 µM, the selectivity ratio at 72 h [5] was 1.7 and the IC50 [6] was greater than 20 µM. It also gave an IC50 [7] of 15.9 µM, a selectivity ratio at 72 h [8] of 1.9 and an IC50 [9] of 14.2 µM. It also gave an IC50 [10] of 12.5 µM, an IC50 [11] greater than 20 µM and an IC50 [12] greater than 20 µM. It also gave a selectivity ratio at 72 h [13] of 1.3.
